Laboratory results as given in article PMC3514014 (Molecular and biochemical parasitology, 2010).
Where a SMILES comes first, the peptide text is derived from it. Where no end group is shown, it is not given here. The star is where a group is joined. ACC = NC(=O)Cc1cc(=O)oc2cc(N*)ccc12; AMC = Cc1cc(=O)oc2cc(N*)ccc12

Legend:
[1] = tested on: cathepsin C; settings: cited from earlier work
[2] = tested on: recombinant human cathepsin C; type: biochemical; settings: for Km / kcat: 25 °C, pH 6.0, 30 mM chloride, mean ± SD, triplicate
[3] = biological target: T1, recombinant DPAP1 (rDPAP1) (Plasmodium falciparum, UniProt Q8IIJ9); type: biochemical; settings: for Km / kcat: rDPAP1, 25 °C, pH 6.0, 30 mM chloride, mean ± SD, triplicate, NH = no hydrolysis; for hydrolysis of the substrate: recombinant DPAP1, concentrations up to 500 μM
T1 sequence (Q8IIJ9 28-209 limits assumed): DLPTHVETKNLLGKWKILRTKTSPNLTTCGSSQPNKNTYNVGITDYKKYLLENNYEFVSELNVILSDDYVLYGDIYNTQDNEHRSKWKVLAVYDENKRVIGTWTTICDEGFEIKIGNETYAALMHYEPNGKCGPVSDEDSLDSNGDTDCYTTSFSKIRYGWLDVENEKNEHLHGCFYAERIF
T1 sequence (Q8IIJ9 370-599 limits assumed): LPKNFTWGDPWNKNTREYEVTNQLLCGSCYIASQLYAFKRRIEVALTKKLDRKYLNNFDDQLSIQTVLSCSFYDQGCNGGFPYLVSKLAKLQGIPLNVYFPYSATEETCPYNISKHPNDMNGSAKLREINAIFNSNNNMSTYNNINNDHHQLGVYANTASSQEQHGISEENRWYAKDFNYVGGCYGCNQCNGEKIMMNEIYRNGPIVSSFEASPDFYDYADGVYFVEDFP
T1 sequence (Q8IIJ9 600-700 limits assumed): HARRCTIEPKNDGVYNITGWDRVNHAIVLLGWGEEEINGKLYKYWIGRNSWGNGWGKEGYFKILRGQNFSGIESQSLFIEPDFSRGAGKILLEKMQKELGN

[4] = biological target: T2, native DPAP1 (nDPAP1) (Plasmodium falciparum, UniProt Q8IIJ9); type: biochemical; settings: for hydrolysis of the substrate: native DPAP1, concentrations up to 500 μM; for kcat: nDPAP1, 25 °C, pH 6.0, 30 mM chloride, mean ± SD, triplicate, NH = no hydrolysis
T2 sequence (Q8IIJ9 28-209 limits assumed): T1 sequence (Q8IIJ9 28-209 limits assumed)
T2 sequence (Q8IIJ9 370-599 limits assumed): T1 sequence (Q8IIJ9 370-599 limits assumed)
T2 sequence (Q8IIJ9 600-700 limits assumed): T1 sequence (Q8IIJ9 600-700 limits assumed)

[5] = biological target: T1, recombinant DPAP1 (rDPAP1); assay: Inhibition of recombinant DPAP1; type: biochemical
In short: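 Recombinant E. coli-expressed DPAP1-His6, activated by TEV cleavage, at 0.8 nM. Run at 25 °C in 50 mM sodium MES pH 6.0 with 2 mM dithiothreitol and 1 mM EDTA, total chloride held at 30 mM with NaCl. Fluorogenic release read against an AMC standard, in triplicate. Rates taken from linear progress-curve segments after ~15 min lag; Ki by Dixon method.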

[6] = tested on: cathepsin C; settings: cited from earlier work; remark: listed apart in the source
[7] = tested on: cathepsin C; assay: Inhibition of cathepsin C under the DPAP1 assay conditions; type: biochemical, human; settings: assay conditions used for DPAP1
[8] = biological target: T2, native DPAP1 (nDPAP1); assay: Inhibition of native DPAP1; type: biochemical; settings: Fig. 4 and Fig. S4, stated in words
[9] = recombinant DPAP1, Fig. 4 and Fig. S4, stated in words

Question: With `NC(Cc1ccccc1)C(=O)NCC(=O)O` (racemic) [DL-Phe-Gly] as the compound, how does the “inhibition of cathepsin C” value [1] read?
Answer: competitively inhibited

Question: Which “turnover of the substrate” value [2] does the source give for `Cc1cc(=O)oc2cc(NC(=O)[C@H](CCCN=C(N)N)NC(=O)[C@@H](N)CCCN=C(N)N)ccc12` [Arg-Arg-AMC] (H-Arg-Arg-{AMC}) here?
Answer: no turnover

Question: What does the source list for `CC[C@H](C)[C@H](N)C(=O)N[C@@H](CCCNC(=N)N)C(=O)Nc1ccc2c(CC(N)=O)cc(=O)oc2c1` [Ile-Arg-ACC]?
Answer: Km [3]: 3.9 ± 0.2 µM; kcat [3]: 0.072 ± 0.003 s⁻¹; Km [2]: 28 ± 2 µM; kcat [2]: 17 ± 1 s⁻¹

Question: Which “inhibition of cathepsin C” value [1] does the source give for `N[C@@H](Cc1ccccc1)C(=O)N[C@@H](Cc1ccccc1)C(=O)O` [L-Phe-L-Phe] (H-Phe-Phe-OH) here?
Answer: competitively inhibited

Question: What does the source list for `N=C(N)NCCC[C@H](NC(=O)[C@@H](N)Cc1ccccc1)C(=O)Nc1ccc2c(CC(N)=O)cc(=O)oc2c1` [Phe-Arg-ACC] (H-Phe-Arg-{ACC})?
Answer: hydrolysis of the substrate [3]: no hydrolysis was observed; hydrolysis of the substrate [4]: no hydrolysis was observed; kinetic behaviour as substrate ([2]; Fig. S3): substrate inhibition was observed; mode of inhibition ([5]; rDPAP1, hydrolysis of Pro-Arg-AMC, Dixon analysis): purely competitive; Ki ([5]; rDPAP1, inhibition of hydrolysis of Pro-Arg-AMC, Dixon analysis): 2200 nM

Question: For `Cc1cc(=O)oc2cc(NC(=O)[C@H](CCCN=C(N)N)NC(=O)[C@@H]3CCCN3)ccc12` [Pro-Arg-AMC] (H-Pro-Arg-{AMC}), which Km [3] is on record?
Answer: 79 ± 2 µM

Question: What about the kcat [3] of the same compound?
Answer: 1.8 ± 0.1 s⁻¹

Question: And the kcat [4]?
Answer: 6.2 ± 0.4 s⁻¹

Question: And the Km [2]?
Answer: 130 ± 10 µM

Question: And the kcat [2]?
Answer: 490 ± 10 s⁻¹

Question: For `CC(C)[C@H](N)C(=O)N[C@@H](CCCNC(=N)N)C(=O)Nc1ccc2c(CC(N)=O)cc(=O)oc2c1` [Val-Arg-ACC] (H-Val-Arg-{ACC}), which Km [3] is on record?
Answer: 20 ± 1 µM

Question: What about the kcat [3] of the same compound?
Answer: 0.72 ± 0.02 s⁻¹

Question: What about the kcat [4] of the same compound?
Answer: 3.5 ± 0.1 s⁻¹

Question: What about the Km [2] of the same compound?
Answer: 51 ± 8 µM

Question: What about the kcat [2] of the same compound?
Answer: 180 ± 10 s⁻¹

Question: Which “increase in kcat/Km relative to Pro-Phe-AMC” value [6] does the source give for `Cc1cc(=O)oc2cc(NC(=O)C(Cc3ccccc3)NC(=O)C(N)C(C)C)ccc12` (stereo not drawn) [Val-Phe-AMC] (H-Val-Phe-{AMC}; configuration not given here) here?
Answer: 10 fold

Question: With `CC[C@H](N)C(=O)NNC(=O)N[C@@H](CCc1ccccc1)C(=O)N[C@@H](C)Cc1cccc(F)c1` [compound 1, 1-(2S-2-aminobutanoyl)-4-{2S-N-[2S-3-(m-fluorophenyl)propan-2-yl-amide]-4-phenylbutan-2-yl-amide}semicarbazide] as the compound, how does the type of inhibition [7] read?
Answer: slow, tight-binding inhibitor

Question: What about the Ki [5, 9] of the same compound?
Answer: sub-nanomolar

Question: And the Ki [8]?
Answer: sub-nanomolar

Question: For `CC[C@H](N)C(=O)NC(C#N)Cc1ccccc1` (stereo partly shown) [compound 2, S-2-aminobutyryl-phenylalanine-nitrile], which Ki [5, 9] is on record?
Answer: single-digit nanomolar

Question: What about the Ki [8] of the same compound?
Answer: single-digit nanomolar

Question: For `NC(=O)[C@@H](N)Cc1ccccc1` [phenylalaninamide], which “inhibition of cathepsin C” value [1] is on record?
Answer: competitively inhibited

Question: With Arg-Arg-{ACC} as the compound, how does the “hydrolysis of the substrate” value [3] read?
Answer: no hydrolysis was observed

Question: What about the “hydrolysis of the substrate” value [4] of the same compound?
Answer: no hydrolysis was observed
